Screening data (PubChem BioAssay)
Tn7 DDE FP – inhibitors of Tn7 peptide binding to human fibrin DD(E); P02675; FP displacement of FITC-Tn7 peptide from fibrin DD(E); 0% = median of compound wells per plate; inhibition, % at 8.3 µM; hit rate 0.13% among 370,000;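 active means inhibition above the mean of compounds falling within the control limits plus 3 SD of them, cut at about 14% in these data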;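 further: 0% = plate median of compound wells and 100% = 10 µM Aha-Tn7 peptide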
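Assay system: human fibrin DD(E). Input: DD(E) 2 µM final. Medium: Tris buffer with calcium and detergent, pH 7.8. Compound dosing: single point at 8.3 µM. Timing: 10 min plus 3 h, room temperature. Technique: fluorescence polarization of the labelled Tn7 tracer. Read-out: percent inhibition. Replicates: singlicate testing.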
DAGLB inh – diacylglycerol lipase beta (human) inhibition; HEK293T DAGLB membrane lysate, EnzChek fluorogenic substrate; AID 504411; inhibition, % at 5.17 µM; hit rate 0.059% among 340,000; in the data active means inhibition above about 34%;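 further: 0% = enzyme with vehicle and 100% = wells lacking enzyme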
Target sequence (Q8NCG7 whole entry, looked up): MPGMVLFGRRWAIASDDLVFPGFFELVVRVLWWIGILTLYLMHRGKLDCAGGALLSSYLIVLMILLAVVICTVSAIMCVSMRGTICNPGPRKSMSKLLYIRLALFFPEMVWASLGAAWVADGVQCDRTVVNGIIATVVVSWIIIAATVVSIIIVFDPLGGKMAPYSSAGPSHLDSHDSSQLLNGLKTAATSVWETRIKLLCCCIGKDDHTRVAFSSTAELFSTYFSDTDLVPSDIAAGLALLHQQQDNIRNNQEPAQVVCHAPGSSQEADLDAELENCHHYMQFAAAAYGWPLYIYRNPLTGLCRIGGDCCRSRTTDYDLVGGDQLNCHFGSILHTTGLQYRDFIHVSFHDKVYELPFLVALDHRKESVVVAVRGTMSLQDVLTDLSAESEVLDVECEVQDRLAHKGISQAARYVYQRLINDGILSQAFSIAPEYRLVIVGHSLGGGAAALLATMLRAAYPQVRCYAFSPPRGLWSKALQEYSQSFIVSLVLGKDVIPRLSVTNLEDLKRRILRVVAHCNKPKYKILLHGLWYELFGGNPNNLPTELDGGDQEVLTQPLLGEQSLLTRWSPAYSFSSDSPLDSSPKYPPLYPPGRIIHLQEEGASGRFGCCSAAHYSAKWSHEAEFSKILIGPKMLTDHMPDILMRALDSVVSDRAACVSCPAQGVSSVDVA
TAG inh – triacylglycerol accumulation inhibition. H9c2 cells, Nile Red lipid (TAG) fluorescence; cells loaded with 200 µM oleic acid. inhibition, % at 12.5 µM. hit rate 0.66% among 230,000;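 active means pattern-corrected inhibition of lipid staining of at least 50% with the nuclear-stain viability signal not falling by more than 50%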;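 further: 0% = DMSO wells and 100% = triacsin C control wells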
DDE Tn6 FP inh – inhibitors of Tn6 peptide binding to human fibrin DD(E); P02675; Fibrin DD(E) TRITC-Tn6 fluorescence polarization displacement; inhibition, % at 8.3 µM; hit rate 0.21% among 370,000; AID 720509;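 active means inhibition above a per-campaign cutoff: mean of compounds within control limits plus 3 SD, cut at about 15% in these data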;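 further: 0% = median of all compound wells on the plate and 100% = blocking peptide control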
MT1-MMP act inh – MT1-MMP (human) activation inhibition | P50281 | HT1080 RFP-PRO-GFP cells, GFP/RFP ratio fluorescence, overnight; percent of plate control window, DMSO zero | GFP/RFP ratio change, % at 20 µM | hit rate 0.061% among 360,000 | AID 651647;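 active means GFP/RFP ratio change of at least 30% with cell ATP level not reduced by more than half and red fluorescence within 50% of control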
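Assay system – RFP-PRO-GFP reporter HT1080 cells · Compound dosing – single dose of 20 µM compound, 1% DMSO final · Incubation – overnight compound exposure at 37 °C · Measure – GFP/RFP fluorescence ratio · Benchmarks – DMSO wells and RFP-L50D-GFP cells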
H9c2 protect – modulators protecting cardiomyocytes from myocardial damage. H9c2 cardiomyocytes, H2O2 injury protection, ATPLite, 2 h. protection from H2O2 cell death, % at 20 µM. hit rate 0.63% among 360,000. AID 588492;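 active means compounds giving at least 50% protection of heart cells from peroxide-induced death in the single-dose screen, raw or plate-pattern-corrected value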;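 further: 0% = DMSO wells with peroxide and 100% = DMSO wells without peroxide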
TAG conf – triacylglycerol accumulation inhibition, confirmation. shares compounds with TAG inh. H9c2 lipid accumulation, Nile Red fluorescence; cells loaded with 200 µM oleic acid. inhibition, % at 12.5 µM. hit rate 71% among 990. AID 651629;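 active means mean inhibition across replicates of 40% or more; inactive means mean inhibition below 40%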;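 further: plate controls were DMSO only wells for no effect and Triacsin C treated wells for full effect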
Active calls of the source: *; / = not tested or not shown. Hits are enriched below; roughly 1.4% of the tested compounds scored in any of these assays.

SMILES | Tn7 DDE FP | DAGLB inh | TAG inh | DDE Tn6 FP inh | MT1-MMP act inh | H9c2 protect | TAG conf
O=S1(=O)N[C@H](Cc2ccccc2)COc2cc(N3CCC[C@@H]3CO)ccc21 | 5 | / | / | 2 | 2 | / | /
O=C(c1cc(-c2ccncc2)nc2c(Cl)cccc12)N1CCN(c2ccccc2F)CC1 | -1 | -1 | 56* | 2 | 2 | 4 | 69*
O=C(CSc1nnc(-c2ccncc2)n1-c1ccc(Br)cc1)c1ccccc1 | -1 | / | / | -1 | / | / | /
O=c1cc(-c2ccccc2)oc2c1ccc1ccccc12 | 7 | / | / | 4 | / | / | /
COc1ccc(Nc2nc3cc(-c4sccc4C)sc3c(=O)n2C)cc1OC | -4 | / | 57* | -12 | 4 | 2 | 71*
CC(=O)c1cc(-c2ccc(Oc3ccccc3)cc2)c(=O)n2c1CCC2 | 5 | / | / | 4 | / | / | /
Cc1nc2ccc(N=NC3=C(O)CC(C)(C)CC3=O)cc2s1 | 1 | 1 | / | -1 | 3 | 12 | /
NC(=O)c1cc2ccccc2o/c1=N\NC(=O)c1ccccc1O | -1 | -8 | / | 1 | -1 | 15 | /
C[C@@]12C(=O)Nc3ccc(Br)cc3C(=O)N1[C@H]1c3cc(Br)ccc3OC[C@@H]1[C@@H]2c1ccccc1 | 1 | -1 | 73* | -9 | -34 | 0 | 62*
COc1ccc(Cl)cc1NC(=O)CSc1nnc(COc2ccccc2)n1N | 2 | -4 | 54* | -4 | 10 | 1 | 30
CCN(CC)CCNc1ncnc2c1sc1nc(N3CCCC3)c3c(c12)CC(C)(C)OC3 | -2 | 1 | 56* | -3 | -3 | -9 | 45*
O=C(CSc1cccc2cccnc12)Nc1ccccc1F | 1 | -5 | 73* | 2 | -3 | -6 | -1
CCOC(=O)C(C)Oc1cccc2c(=O)n(CC(=O)NCc3ccc4c(c3)OCO4)ccc12 (centres undefined) | 0 | -3 | 54* | -3 | 12 | -3 | 55*
CCCCn1c(N)c(NCCC(C)C)c(=O)[nH]c1=O | -1 | 0 | / | 3 | 1 | -7 | /
CC(=O)N1CCc2cc(S(=O)(=O)NCCC(=O)N(C)C3CCCCC3)ccc21 | 2 | / | / | 0 | / | / | /
O=C(Nc1ccc([N+](=O)[O-])cn1)c1cc(-c2cccc(Cl)c2)nc2ccccc12 | 2 | -2 | 68* | 2 | 5 | -2 | 52*
CCn1c(SCC(=O)Nc2nc(-c3ccc(C)cc3)cs2)nnc1-c1ccccc1O | -4 | -4 | 80* | -3 | -1 | -20 | 68*
CCCC(=O)C1=C(O)C(C(=O)OC)C(C)(C)CC1=Nc1ccc(N)cc1 (centres undefined) | -1 | -1 | / | 4 | 9 | 14 | /
Cc1ccc(S(=O)(=O)/N=C2\C=C(NS(=O)(=O)c3ccccc3)C(=O)c3ccccc32)cc1 | -1 | 15 | 6 | -6 | 13 | -15 | /
Cn1c2ccccc2c2c(C(=O)N3CCN(C(=O)c4ccco4)CC3)cn(C3CCCCC3)c(=O)c21 | -3 | 1 | 50* | 3 | 1 | 44 | 35
CCCC1CCC2(CC1)CCC2OC(=S)Nc1ccc(Cl)cc1 (centres undefined) | 1 | / | / | 1 | / | / | /
COc1ccc(CNC(=O)OCCN2CCN(S(=O)(=O)c3ccc(C)cc3)CCC2=O)cc1 | 7 | -3 | 72* | 5 | 5 | 2 | 1
O=C1C(NC(=O)C(F)(F)Br)CCCCN1Cc1cccc(C(F)(F)F)c1 (centres undefined) | 6 | / | / | 10 | / | / | /
c1ccc2c(c1)NC(c1ccncc1)n1c-2nc2ccccc21 (centres undefined) | -9 | 0 | 53* | -7 | -17 | 21 | 14
CC(C)(C)OC(=O)NCc1cc(F)ccc1/C=C/S(=O)(=O)NC1CCCC1 | 0 | / | / | -7 | / | / | /
SMILES | Tn7 DDE FP | DAGLB inh | TAG inh | DDE Tn6 FP inh | MT1-MMP act inh | H9c2 protect | TAG conf
CCc1nc(C)c(C(=O)N2CCCC(C(=O)Nc3cccc(-c4cccc(C)c4)c3)C2)o1 (centres undefined) | 4 | -3 | 50* | 10 | 5 | 3 | 47*
COc1ccc(N2CCN(CCCNC(=O)COc3ccc(C)cc3)CC2)cc1 | -2 | / | / | 0 | / | / | /
C#Cc1cccc(OCC(C)CN2CCC(C(O)(c3ccccc3)c3ccccc3)CC2)c1 (centres undefined) | -8 | / | / | -8 | / | / | /
Cc1cc(C)c2nc(NC(=O)c3ccc([N+](=O)[O-])o3)sc2c1 | 1 | -1 | 64* | 13 | -1 | 41 | 70*
Cc1ccc(Cc2nnc(SCC(=O)Nc3ccccc3)n(N)c2=O)cc1 | 1 | -2 | 52* | -4 | -2 | -4 | 62*
CCOC(=O)[C@H]1[C@H]2COc3ccc(C)cc3[C@@H]2N2C(=O)c3cc(Br)ccc3NC(=O)[C@@]12C | -13 | -4 | 67* | -6 | -16 | 20 | 77*
CC(C)C[C@@H](CO)N1Cc2nnn(Cc3ccccc3)c2-c2ccccc2S1(=O)=O | 1 | / | / | -6 | / | / | /
CCN(C(=O)COC(=O)c1ccc(Sc2ncn[nH]2)c([N+](=O)[O-])c1)c1ccccc1C | 4 | / | / | -11 | / | / | /
O=C(CSc1cccc2cccnc12)Nc1cc(C(=O)O)cc(C(=O)O)c1 | -5 | -3 | 52* | 2 | 1 | 3 | 19
COc1ccc(-c2cc(NC=O)c3ncc(-c4ccc(OC)c(OC)c4)n3c2)cc1 | 5 | / | 56* | 1 | -25 | 36 | 66*
C[C@H](O)[C@@H]1CN2CCc3c([nH]c4ccc(-c5ccc6c(c5)OCO6)cc34)[C@@H]2C[C@@H]1N(C)C(=O)Nc1ccc(F)cc1 | -8 | 1 | 82* | -6 | -5 | -24 | 69*
Cc1cc(N/N=C/c2ccccc2[N+](=O)[O-])nc(-n2nc(C)cc2C)n1 | -4 | 0 | 79 | -4 | 3 | 11 | /
O=C1C=C[C@H]2CC[C@@H](O)[C@@H]1[C@@H]2Sc1ccccc1 | 8 | / | / | 10 | / | / | /
Nc1c(C(=O)N2CCN(c3ccccc3)CC2)nnn1Cc1ccc(Cl)cc1 | -1 | / | / | 0 | / | / | /
COc1cccc(NC(=O)CSc2nc3c(sc4ccccc43)c(=O)n2CCN(C)C)c1 | 0 | -3 | -3 | 2 | 0 | 4 | /
